Published values gathered from unrelated publications.
Each line is one published result; the experiments were not run side by side.
Target: Serine/threonine-protein kinase 4 (STK4, Homo sapiens, UniProt Q13043)
Residues used in one study (Q13043 1-487): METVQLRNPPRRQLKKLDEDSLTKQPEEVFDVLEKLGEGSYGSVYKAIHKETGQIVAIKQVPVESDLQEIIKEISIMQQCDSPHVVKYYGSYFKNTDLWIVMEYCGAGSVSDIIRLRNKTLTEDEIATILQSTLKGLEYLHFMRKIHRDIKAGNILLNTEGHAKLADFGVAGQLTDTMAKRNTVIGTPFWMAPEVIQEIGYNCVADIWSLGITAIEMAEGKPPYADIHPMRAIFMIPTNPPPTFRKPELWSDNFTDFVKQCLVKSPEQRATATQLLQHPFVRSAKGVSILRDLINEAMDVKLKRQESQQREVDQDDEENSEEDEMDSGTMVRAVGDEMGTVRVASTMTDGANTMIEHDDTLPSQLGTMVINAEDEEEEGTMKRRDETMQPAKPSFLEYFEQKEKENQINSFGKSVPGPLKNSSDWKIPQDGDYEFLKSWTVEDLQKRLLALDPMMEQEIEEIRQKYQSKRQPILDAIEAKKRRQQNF

The remaining activity of CC(C)(C)c1nc(-c2cccc(NS(=O)(=O)c3c(F)cccc3F)c2F)c(-c2ccnc(N)n2)s1 is reported as 105% (enzyme activity; inhibitor; radiometric; 1 µM).
O=C(N1CCS(=O)(=O)CC1)N1C[C@H](c2ccc(OC(F)(F)F)cc2)C[C@H](c2nc(C3CC3)no2)C1 gave a remaining binding of 100% (cell-free assay; competition with immobilised ligand; 1 µM).
N#CCCc1ccc2c(c1)-c1[nH]c3ccc([N+](=O)[O-])cc3c1CC(=O)N2 gave a remaining signal of 30.9% (cell-free assay; 0.5 µM).
The remaining binding of Cn1nc(C(=O)NCc2ccc(C(=O)O)cc2)cc1-c1ccc2[nH]ccc2c1 is reported as 80% (cell-free assay; competition with immobilised ligand; 0.1 µM).
For Cn1c2c(Cl)c(Cl)ccc2c2cn[nH]c(=O)c21, the ΔTm was 0.4 °C (thermal stability; DSF; 10 µM).
For Cc1ccc(Nc2nccc(N(C)c3ccc4c(C)n(C)nc4c3)n2)cc1S(N)(=O)=O, the inhibition was 1% (enzyme activity; inhibitor; 0.3 µM).
The remaining activity of CC(C)(O)[C@H]1CC[C@H](Nc2ccc3ncc(-c4cccc(C(F)(F)F)c4)n3n2)CC1 is reported as 90.8% (enzyme activity; inhibitor; 1 µM).
For Cc1ccc(NC(=O)c2ccc(C)c(C(F)(F)F)c2)cc1C#Cc1nn(C2CCC(O)CC2)c2ncnc(N)c12 (centres unmarked), the remaining signal was 109% (cell-free assay; 10 µM).
With Cc1nccc(COC(=O)N2C[C@@H]3[C@@H](CNC(=O)c4ccc5[nH]nnc5c4)[C@@H]3C2)n1 the remaining binding was 100% (cell-free assay; competition with immobilised ligand; 1 µM).
CCN(CC)CCNC(=O)c1c(C)[nH]c(/C=C2\C(=O)Nc3ccc(F)cc32)c1C gave a remaining signal of 10.7% (cell-free assay; 0.5 µM).
With Cn1c2c(Cl)c(Cl)ccc2c2cc[nH]c(=O)c21 the ΔTm was 0.8 °C (thermal stability; DSF; 10 µM).
With CCCS(=O)(=O)Nc1ccc(F)c(C(=O)c2c[nH]c3ncc(-c4ccc(Cl)cc4)cc23)c1F the inhibition was less than 20% (enzyme activity; inhibitor; 1 µM).
The activity vs control of CC(C)c1ccc(NC(=O)c2cccs2)c(-c2nc3ccccc3[nH]c2=O)c1 is reported as 118% (enzyme activity; inhibitor; 1 µM).
The inhibition of CN1CC(Oc2cnc(C#N)cc2-c2ccn3nc(NC(=O)C4CC4)cc3c2)C1 is reported as -5% (enzyme activity; inhibitor; 1 µM).
The remaining binding of Cc1c(NC(=O)c2cc(C(N)=O)nc3cc(F)ccc23)c(C(F)(F)F)nn1Cc1ccc(C(C)(C)C)cc1 is reported as 95% (cell-free assay; competition with immobilised ligand; 1 µM).
CCC1(CC)NC(=O)c2c(c3ccc(Cl)c(Cl)c3n2C)C1C#N (centres unmarked) gave a ΔTm of -0.3 °C (thermal stability; DSF; 10 µM).
O=C(Nc1cnn(-c2csc(C(=O)NC3COC3)c2)c1)Nc1ccccc1Cl gave a remaining activity of 99.3% (enzyme activity; inhibitor; 5 µM).
CS(=O)(=O)N1CCCC(NC(=O)[C@H](CCC2CCCCC2)NC(=O)c2ccc(CNC(=O)c3cnc4ccccn34)cc2)C1 (some centres unmarked) gave a remaining binding of 100% (cell-free assay; competition with immobilised ligand; 0.1 µM).
CNC(=O)c1cc(Oc2ccc(NC(=O)Nc3ccc(Cl)c(C(F)(F)F)c3)cc2)ccn1 gave an inhibition of 3% (enzyme activity; inhibitor; 10 µM).
For c1ccc(CNc2nc(N3CCOc4ccccc43)nc3c2CCCC3)cc1, the inhibition was 1.2% (target engagement in cells; inhibitor; chemoproteomics; 20 mM).
The ΔTm of Cn1c2c(c3ccc(Cl)c(Cl)c31)C(C#N)C1(CCCC1)NC2=O (centres unmarked) is reported as 0.3 °C (thermal stability; DSF; 10 µM).
CCN1CCN(Cc2ccc(NC(=O)c3ccc(C)c(Oc4ccnc5[nH]ccc45)c3)cc2C(F)(F)F)CC1 has an inhibition of -64.5% (target engagement in cells; inhibitor; chemoproteomics; Huh-7; 1 µM).
COc1ccc2cc(OCC3(C(=O)O)CN(C(=O)c4ccc(F)cc4)C3)ccc2c1 gave a remaining binding of 100% (cell-free assay; competition with immobilised ligand; 1 µM).
Cn1c2c(c3ccccc31)C(C#N)C(C)(C)NC2=O (centres unmarked) gave a ΔTm of 0.2 °C (thermal stability; DSF; 10 µM).
The remaining binding of CN(C)C(=O)Cn1cc(-c2nc(C3(c4ccc(-c5cnc(N)nc5)cc4)CC3)no2)cn1 is reported as 90% (cell-free assay; competition with immobilised ligand; 1 µM).
With COc1cc2ncnc(Nc3ccc(Oc4ccccc4)c(C)c3C)c2cc1OC the inhibition was -7% (enzyme activity; inhibitor; 1 µM).
For CS(=O)(=O)CCNCc1ccc(-c2ccc3ncnc(Nc4ccc(OCc5cccc(F)c5)c(Cl)c4)c3c2)o1, the remaining signal was 99.4% (cell-free assay; 0.5 µM).
For Cc1nc(C2CCN(C(=O)c3ccc(OC(F)(F)F)cc3N)CC2)c2ncc(N3CCN(C)CC3)cc2n1, the remaining binding was 85% (cell-free assay; competition with immobilised ligand; 1 µM).
CN(c1nccc(-c2cnn3ncccc23)n1)C1CC1 gave a remaining signal of 99% (cell-free assay; 1 µM).
